Measured values of several laboratories.
Protocols differ between the studies behind these lines.
Target: Serine/threonine-protein kinase PAK 6 (PAK6, Homo sapiens, UniProt Q9NQU5)

CS(=O)(=O)NCC[C@H](NC(=O)c1cncc2c1cnn2-c1ccc(F)cc1)c1ccnc(S(C)(=O)=O)c1
remaining binding (cell-free assay; competition with immobilised ligand; 1 µM): 100%

Nc1nc(Nc2ccccc2)sc1C(=O)c1c(F)cccc1F
remaining activity (enzyme activity; inhibitor; 10 µM): 87%

CC(C)(C)c1nc(-c2cccc(NS(=O)(=O)c3c(F)cccc3F)c2F)c(-c2ccnc(N)n2)s1
remaining activity (enzyme activity; inhibitor; radiometric; 1 µM): 79%

CCc1ccccc1C(=O)Nc1n[nH]c2c(C)c(F)c(C3C(C#N)=C(C)N(C)C(C)=C3C#N)cc12
remaining binding (cell-free assay; competition with immobilised ligand; 1 µM): 93%

COc1cc(Nc2cnc(C#N)c(O[C@H](C)CN(C)C)n2)ncc1-c1cnn(C)c1
remaining activity (enzyme activity; inhibitor; radiometric; 1 µM): 77%

COc1cc2ncnc(Nc3ccc(Oc4ccccc4)cc3C)c2cc1OC
inhibition (enzyme activity; inhibitor; 1 µM): 3%

CCN(CC)c1ccc(C2=NNC(=O)CC2C)cc1[N+](=O)[O-] (centres unmarked)
remaining activity (enzyme activity; inhibitor; 10 µM): 126%

N[C@H]1CCN(c2nccc(-c3cnn4ncccc34)n2)C1
remaining binding (binding; 1 µM): 87%

CCN(CC)CCNC(=O)c1c(C)[nH]c(/C=C2\C(=O)Nc3ccc(F)cc32)c1C
inhibition (enzyme activity; inhibitor; 10 µM): 29%

Cc1ccc(NC(=O)c2ccc(CN3CCN(C)CC3)cc2)cc1Nc1nc(-c2cccnc2)cs1
remaining signal (cell-free assay; 0.5 µM): 101%

FC(F)(F)Oc1cccc(-c2cnc3ccc(-c4ccncc4)nn23)c1
activity vs control (enzyme activity; inhibitor; radiometric; 1 µM): 97%

O=C(NCCCC1CCCCC1)c1ccc(CNC(=O)c2cnn(-c3ccccc3)c2C(F)(F)F)cc1
remaining binding (cell-free assay; competition with immobilised ligand; 0.1 µM): 100%

Cn1c(=O)n(-c2ccc(C(C)(C)C#N)cc2)c2c3cc(-c4cnc5ccccc5c4)ccc3ncc21
remaining activity (enzyme activity; inhibitor; 10 µM): 105%

Cc1sc(C(=O)NC2COC2)cc1-n1cc(NC(=O)Nc2c(F)cccc2Cl)cn1
remaining activity (enzyme activity; inhibitor; 10 µM): 99.9%

CSc1cccnc1N1CCN(Cc2nc3ccccc3[nH]2)CC1
remaining binding (cell-free assay; competition with immobilised ligand; 1 µM): 100%

COc1cc(Cl)c(C(=O)N[C@@H](CN[C@H]2CC[C@@H](N)CC2)Cc2ccc(C#N)cc2)cc1-c1ccc(CN[C@H](C)c2ccc(C)cc2)o1
remaining activity (enzyme activity; inhibitor; 1 µM): 95%

O=C(NCc1ncc(C(F)(F)F)cc1Cl)c1ccc2c(c1)C1(CCS(=O)(=O)CC1)[C@@H](C1CC1)N2S(=O)(=O)c1ccc(F)cc1
remaining binding (cell-free assay; competition with immobilised ligand; 1 µM): 100%

N#CCCc1ccc2c(c1)-c1[nH]c3ccc([N+](=O)[O-])cc3c1CC(=O)N2
remaining signal (cell-free assay; 0.5 µM): 104%

CNC(=O)c1cc(Oc2ccc(NC(=O)Nc3ccc(Cl)c(C(F)(F)F)c3)cc2)ccn1
inhibition (enzyme activity; inhibitor; 10 µM): -29%

CC(C)(O)c1cncc(-c2nc3ccc(F)cc3n2C2CC2)c1
remaining binding (cell-free assay; competition with immobilised ligand; 1 µM): 100%
